ChEMBL document CHEMBL1921780, “Novel 3-nitro-1H-1,2,4-triazole-based aliphatic and aromatic amines as anti-chagasic agents” (J Med Chem, 2011)

Tests used:
L6 = test: Cytotoxicity against rat L6 cells after 72 hrs by alamar blue assay; format: cell-based; conditions: L6, 72 h
In short: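 Run in 96-well plates with a compound dose series. T. cruzi was tested as amastigotes inside infected L6 rat skeletal myoblasts. Uninfected L6 cells were used for cytotoxicity. IC50 was obtained by linear regression from sigmoidal dose–inhibition curves.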

[1] = Selectivity index, ratio of IC50 for rat L6 cells to IC50 for Trypanosoma brucei rhodesiense STIB 900; format: toxicity, cell-based; conditions: L6 cells versus Trypanosoma brucei rhodesiense STIB 900, read-out: Ratio IC50
In short: (§1)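 Selectivity index is the L6 myoblast IC50 divided by the IC50 for each parasite. L. donovani was tested as axenic amastigotes. Both IC50s came from 96-well dose-response screens fitted by linear regression of sigmoidal curves.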

Trypanosoma cruzi [2] = test: Antitrypanosomal activity against amastigotes of Trypanosoma cruzi Tulahuen C4 infected in rat L6 cells after 72 hrs by alamar blue assay; conditions: Tulahuen C4, L6, 72 h
[3] = Selectivity index, ratio of IC50 for rat L6 cells to IC50 for Trypanosoma cruzi Tulahuen C4; format: toxicity, cell-based; conditions: L6 cells versus Trypanosoma cruzi Tulahuen C4, read-out: Ratio IC50; in short: as §1
Trypanosoma cruzi [4] = test: Ratio of benznidazole IC50 to compound IC50 for Trypanosoma cruzi Tulahuen C4 infected in rat L6 cells after 72 hrs by alamar blue assay; format: functional
[5] = Dissociation constant, pKa of the compound; format: physicochemical
[6] = Selectivity index, ratio of IC50 for rat L6 cells to IC50 for Leishmania donovani MHOM-ET-67/L82; format: toxicity, cell-based; conditions: L6 cells versus Leishmania donovani MHOM-ET-67/L82, read-out: Ratio IC50; in short: as §1
Leishmania donovani = test: Antileishmanial activity against Leishmania donovani MHOM-ET-67/L82 axenic amastigotes after 72 hrs by alamar blue assay; conditions: MHOM-ET-67/L82, 72 h
[7] = system: Trypanosoma brucei rhodesiense; test: Antitrypanosomal activity against blood stream form of Trypanosoma brucei rhodesiense STIB 900 […] after 72 hrs by alamar blue assay; format: functional, organism-based; conditions: STIB 900, 72 h
[8] = system: Trypanosoma brucei brucei; test: Antitrypanosomal activity against blood-stream Trypanosoma brucei brucei after 3 days by alamar blue assay; format: functional, organism-based; conditions: 72 h
In short: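 Bloodstream-form parasites seeded at 1 × 10^3 per ml in growth medium with a range of nitrotriazole or nifurtimox concentrations, no tetracycline. Incubated 3 days at 37 °C, then Alamar blue added for a further 16 h. IC50 taken from culture cell density.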

Row | SMILES | IC50 (L6) [µM] | selectivity ratio [1] | IC50 (Trypanosoma cruzi [2]) [µM] | selectivity ratio [3] | Ratio IC50 (Trypanosoma cruzi [4]) | pKa [5] | selectivity ratio [6] | IC50 (Leishmania donovani) [µM] | IC50 [7] [µM] | IC50 [8] [µM]
1 | Cl.O=[N+]([O-])c1ncn(CCCNc2c3ccccc3nc3ccccc23)n1 | 20.5 | 34 | 0.14 | 147 | 9.6 | 9.2 | 1 | 35.4 | 0.611 | 
2 | COc1ccc2nc3cc(Cl)ccc3c(NCCCCn3cnc([N+](=O)[O-])n3)c2c1 | 9.94 | 74 | 0.151 | 66 |  | 8.84 | 1 | 10.2 | 0.134 | 
3 | O=[N+]([O-])c1nccn1CCNc1c2ccccc2nc2ccccc12 | 0.308 |  | 0.996 |  |  |  |  | 9.09 | 0.996 | 
4 | O=[N+]([O-])c1nccn1CCCCNc1c2ccccc2nc2ccccc12 | 1.68 | 3 | 0.926 | 2 |  |  |  | 14.8 | 0.601 | 
5 | O=[N+]([O-])c1nccn1CCCNc1ccnc2cc(Cl)ccc12 | 24.9 | 18 | 1.04 | 24 |  |  |  | 54.4 | 1.4 | 
6 | O=[N+]([O-])c1nccn1CCCCNc1ccnc2cc(Cl)ccc12 | 66.8 | 36 | 3.51 | 19 |  |  | 2 | 39.1 | 1.87 | 
7 | Cc1nc(NCCCn2ccnc2[N+](=O)[O-])c2ccccc2n1 | 31.6 | 9 | 2.1 | 15 |  |  |  | 68.3 | 3.46 | 
8 | O=[N+]([O-])c1nccn1CCCCNc1nc(-c2ccccc2)nc2ccccc12 | 32.5 | 12 | 3.63 | 9 |  |  | 5 | 6.17 | 2.76 | 
9 | Cc1nc(C(F)(F)F)nc(NCCCn2ccnc2[N+](=O)[O-])c1C | > 236 | > 16 | 4.28 | > 55 |  |  | > 12 | 20.1 | 15.2 | 
10 | Cc1cc(NCCCn2ccnc2[N+](=O)[O-])nc(N)n1 | > 287 | > 28 | 7.08 | > 41 |  |  |  | > 95.7 | 10.3 | 
11 | Cc1cc(NCCCCn2ccnc2[N+](=O)[O-])nc(N)n1 | > 275 | > 23 | 41.8 | > 7 |  |  | > 3 | 98.1 | 11.8 | 
12 | COc1cc2nc(Cl)nc(NCCCCn3ccnc3[N+](=O)[O-])c2cc1OC | 16.5 | 7 | 0.968 | 17 |  |  | 5 | 3.63 | 2.26 | 
13 | O=[N+]([O-])c1nccn1CCCCNc1nc(-c2ccccc2)nc(Cl)c1-c1ccccc1 | 11.7 | 1 | 9.67 | 1 |  |  | 1 | 12.4 | 15.5 | 
14 | O=C1C(Cl)=C(NCCCn2ccnc2[N+](=O)[O-])C(=O)c2ccccc21 | 3.91 | 6 | 30.1 |  |  |  | 8 | 0.516 | 0.621 | 
15 | Cl.O=[N+]([O-])c1ncn(CCCCNc2ccnc3cc(C(F)(F)F)ccc23)n1 | 114 | 973 | 0.305 | 373 | 4.4 | 7.53 | 1 | 137 | 0.117 | 
16 | Clc1ccc2c(NCCCCn3cncn3)ccnc2c1 | > 298 | > 14 | 92.1 | > 3 |  |  |  | > 298 | 21.8 | 
17 | Cl.O=[N+]([O-])c1ncn(CCCCNc2nc(-c3ccccc3)nc3ccccc23)n1 | 77 | 137 | 1.74 | 44 | 0.8 | 5.06 | 9 | 8.69 | 0.562 | 

Row | SMILES | IC50 (L6) [µM] | selectivity ratio [1] | IC50 (Trypanosoma cruzi [2]) [µM] | selectivity ratio [3] | Ratio IC50 (Trypanosoma cruzi [4]) | pKa [5] | selectivity ratio [6] | IC50 (Leishmania donovani) [µM] | IC50 [7] [µM] | IC50 [8] [µM]
18 | Cc1cc(NCCCn2cnc([N+](=O)[O-])n2)nc(N)n1 | > 286 | > 131 | 33.7 | > 8 |  |  |  | > 95.4 | 2.19 | 
19 | Cl.O=[N+]([O-])c1ncn(CCCNc2ccnc3cccnc23)n1 | 133 | 60 | 1.03 | 129 | 1.3 | 6.81 | 1 | 182 | 2.22 | > 10
20 | Cl.O=[N+]([O-])c1ncn(CCCCNc2ccnc3cccnc23)n1 | 95.8 | 220 | 0.46 | 208 | 2.9 | 6.81 |  | > 276 | 0.435 | 
21 | O=C1C(Cl)=C(NCCCn2cnc([N+](=O)[O-])n2)C(=O)c2ccccc21 | 7.16 | 8 | 15.6 |  |  |  | 1 | 6.53 | 0.882 | 
22 | O=[N+]([O-])c1nccn1CCCNCc1cc(C(F)(F)F)cc(C(F)(F)F)c1 | 140 | 10 | 24.5 | 6 |  |  | < 2 | > 69.4 | 13.8 | 
23 | O=[N+]([O-])c1nccn1CCCN(Cc1ccc(C(F)(F)F)cc1)Cc1ccc(C(F)(F)F)cc1 | > 172 | > 7 | 3.77 | > 46 |  |  | > 27 | 6.49 | 23 | 
24 | O=[N+]([O-])c1nccn1CCCN(Cc1cccc(C(F)(F)F)c1)Cc1cccc(C(F)(F)F)c1 | 79.6 | 4 | 8.02 | 10 |  |  | 19 | 4.27 | 21.6 | 
25 | O=[N+]([O-])c1ncn(CCCN(Cc2cc(C(F)(F)F)cc(C(F)(F)F)c2)Cc2cc(C(F)(F)F)cc(C(F)(F)F)c2)n1 | 78.8 | 10 | 1.96 | 40 |  |  | 16 | 4.87 | 8.17 | 
26 | FC(F)(F)c1cc(CNCCCCn2cncn2)cc(C(F)(F)F)c1 | > 224 | > 7 | 123 | > 2 |  |  | > 1 | 172 | 32.3 | 
27 | O=[N+]([O-])c1nccn1CCCNCc1ccc2cc(Br)ccc2n1 | 137 | 16 | 6.05 | 23 |  |  | 2 | 80.3 | 8.56 | 
28 | O=[N+]([O-])c1nccn1CCCN(Cc1ccc2cc(Br)ccc2n1)Cc1ccc2cc(Br)ccc2n1 | 93.6 | 7 | 4.67 | 20 |  |  | 5 | 18.7 | 14.2 | 
29 | Cl.O=[N+]([O-])c1ncn(CCCNCc2ccc3ccc(Cl)cc3n2)n1 | 143 | 136 | 0.311 | 460 | 4.3 | 8.76 | 2 | 63.8 | 1.05 | 
30 | Cl.O=[N+]([O-])c1ncn(CCCN(Cc2ccc3ccc(Cl)cc3n2)Cc2ccc3ccc(Cl)cc3n2)n1 | 71.6 | 78 | 0.358 | 200 | 3.8 | 6.87 | 7 | 9.58 | 0.917 | 
31 | Cl.O=[N+]([O-])c1ncn(CCCN(Cc2ccc3cc(Br)ccc3n2)Cc2ccc3cc(Br)ccc3n2)n1 | 46 | 99 | 0.32 | 144 | 4.2 | 6.87 | 5 | 9.33 | 0.463 | 
32 | Cl.O=[N+]([O-])c1ncn(CCCNCc2ccc(C(F)(F)F)cc2)n1 | 122 | 34 | 0.32 | 383 | 4.2 | 9.65 | 1 | 159 | 3.61 | 
33 | O=[N+]([O-])c1nccn1CCCN1CCN(Cc2ccc(C(F)(F)F)cc2)CC1 | > 191 | > 13 | 20.7 | > 9 |  |  |  | > 191 | 15.3 | 
34 | Nc1nc(N)nc(Nc2ccc([As]3SCC(CO)S3)cc2)n1 (centres undefined) [MELARSOPROL] |  |  |  |  |  |  |  |  | 0.01 | 
